pIC50, pKd: −log10 of the molar value. Activity calls are given as the source filed them. The calls are words filed in the database; no cut-off is given here.
Columns and labels:
LNCaP [1] = experiment: Inhibition of cell proliferation of human LNCAP cells in steroid reduced condition after 3 days; type: functional
Procedure, shortened: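 C-81 cells (passage 80–120) plated at 2×10³ cells/well for 3 days, then starved 2 days in phenol red-free RPMI 1640 with 5% charcoal/dextran-treated FBS, 2 mM glutamine, 50 µg/ml gentamicin and 1 nM DHT. Refed with this medium, then treated for 3 days (solvent controls). Cells counted and normalized to control. Three independent experiments in triplicate, mean ± SD.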

LNCaP [2] = experiment: Inhibition of cell proliferation of human LNCAP cells in regular medium after 3 days; type: functional
Procedure, shortened: (§1)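 LNCaP C-81 cells (passage 80–120) grown in phenol red-positive RPMI 1640 with 5% FBS, 2 mM glutamine, 50 µg/ml gentamicin at 37°C, 5% CO2. Plated at 2×10³ cells/well for 3 days, then exposed to compound (DMSO stock diluted 1000×; DMSO-matched controls) for 3 days. Cells counted with an image-based counter and normalized to control. Three independent experiments in triplicate, mean ± SD.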

LNCaP [3] = experiment: Antiproliferative activity against human LNCAP cells in regular medium after 3 days; type: functional, cell-based; procedure, shortened: as §1
Histone H4 [4] = biological target: T1, Histone H4 (Homo sapiens, UniProt P62805); experiment: Binding affinity to fluorescein-labeled Histone H4(1-20) assessed as peptide fluorescence quenching by spectrofluorometry
Procedure, shortened: (§2)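 H4(1-20) peptide bearing fluorescein on a Dpr residue, 1 µM, in 50 mM HEPES pH 8.0, 10 mM NaCl, 1 mM DTT at 30°C. Titrated with compound from 1 to 100 µM. Excitation 498 nm; emission intensity followed at 523–524 nm. Kd taken from the fluorescence titration.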

[5] = biological target: T2, Histone-arginine methyltransferase CARM1 (Homo sapiens) (UniProt Q86X55); experiment: Inhibition of His6x-tagged PRMT4 expressed in Escherichia coli BL21 (DE3) using Histone H3(1-31) substrate in the presence of [14C] SAM assessed as residual activity at 30 uM by liquid scintillation counting
T2 sequence (whole entry): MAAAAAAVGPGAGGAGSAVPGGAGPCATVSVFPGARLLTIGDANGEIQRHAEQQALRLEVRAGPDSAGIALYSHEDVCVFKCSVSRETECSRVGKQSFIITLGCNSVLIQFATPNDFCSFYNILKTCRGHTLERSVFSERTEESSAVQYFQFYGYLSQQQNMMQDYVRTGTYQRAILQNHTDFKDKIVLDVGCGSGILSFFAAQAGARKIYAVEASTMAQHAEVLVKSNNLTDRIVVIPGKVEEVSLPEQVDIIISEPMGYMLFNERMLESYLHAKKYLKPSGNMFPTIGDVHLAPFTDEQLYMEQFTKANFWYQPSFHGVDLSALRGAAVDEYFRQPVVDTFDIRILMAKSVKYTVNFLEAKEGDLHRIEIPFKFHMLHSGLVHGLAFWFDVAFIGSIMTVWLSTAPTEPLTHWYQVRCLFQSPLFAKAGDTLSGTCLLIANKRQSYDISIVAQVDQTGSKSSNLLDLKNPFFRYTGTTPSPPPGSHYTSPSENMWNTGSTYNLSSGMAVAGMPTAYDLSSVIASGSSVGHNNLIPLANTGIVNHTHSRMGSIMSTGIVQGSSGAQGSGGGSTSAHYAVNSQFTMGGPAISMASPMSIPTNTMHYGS
Procedure, shortened: (§3)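 Recombinant PRMT4 (0.3 µM) with H3(1-31) at 400 µM, or PRMT5 (1 µM) with H4(1-20) at 2 µM. Substrate and 5 µM [14C]-SAM preincubated 5 min in 50 mM HEPES pH 8.0, 10 mM NaCl, 1 mM DTT at 30°C before enzyme was added. Reactions run 2 h (PRMT4) or 6 h 30 min (PRMT5), with or without 30 µM compound in 2% DMSO. Stopped on P81 paper, washed with NaHCO3, counted by scintillation. Activity normalized to no-inhibitor control.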

Histone H4 [6] = biological target: T1, Histone H4; experiment: Binding affinity to fluorescein-labeled Histone H4(1-20) by spectrofluorometry; procedure, shortened: as §2
[7] = biological target: Protein arginine N-methyltransferase 5 (Homo sapiens) (UniProt O14744); experiment: Inhibition of His6x-tagged PRMT5 expressed in Escherichia coli BL21 (DE3) using Histone H4(1-20 substrate in the presence of [14C] SAM assessed as residual activity at 30 uM by liquid scintillation counting; procedure, shortened: as §3
Chain of Protein arginine N-methyltransferase 5 (Homo sapiens) (O14744 whole entry, the tested form may be a part): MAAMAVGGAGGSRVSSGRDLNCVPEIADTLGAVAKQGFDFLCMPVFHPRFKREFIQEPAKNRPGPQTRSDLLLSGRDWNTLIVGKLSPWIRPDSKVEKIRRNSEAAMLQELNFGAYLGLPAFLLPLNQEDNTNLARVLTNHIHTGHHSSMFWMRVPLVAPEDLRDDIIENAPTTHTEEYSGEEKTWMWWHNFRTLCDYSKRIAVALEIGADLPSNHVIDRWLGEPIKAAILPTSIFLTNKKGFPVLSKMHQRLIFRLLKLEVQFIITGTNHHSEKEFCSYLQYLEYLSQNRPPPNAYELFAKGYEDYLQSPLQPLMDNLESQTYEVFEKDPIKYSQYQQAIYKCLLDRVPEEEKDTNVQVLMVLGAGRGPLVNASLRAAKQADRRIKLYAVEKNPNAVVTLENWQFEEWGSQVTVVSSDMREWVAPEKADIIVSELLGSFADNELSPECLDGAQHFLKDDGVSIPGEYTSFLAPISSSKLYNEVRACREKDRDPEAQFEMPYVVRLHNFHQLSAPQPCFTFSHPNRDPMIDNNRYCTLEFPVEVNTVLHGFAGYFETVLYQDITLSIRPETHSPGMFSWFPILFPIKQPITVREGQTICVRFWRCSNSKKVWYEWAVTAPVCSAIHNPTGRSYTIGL

[8] = biological target: Histone acetyltransferase p300 (Homo sapiens, UniProt Q09472); experiment: Inhibition of recombinant p300 HAT domain using Histone H4(1-20) substrate assessed as inhibition of histone acetyltransferase activity after 10 mins by liquid scintillation counting
Chain of Histone acetyltransferase p300 (Q09472 whole entry, the tested form may be a part): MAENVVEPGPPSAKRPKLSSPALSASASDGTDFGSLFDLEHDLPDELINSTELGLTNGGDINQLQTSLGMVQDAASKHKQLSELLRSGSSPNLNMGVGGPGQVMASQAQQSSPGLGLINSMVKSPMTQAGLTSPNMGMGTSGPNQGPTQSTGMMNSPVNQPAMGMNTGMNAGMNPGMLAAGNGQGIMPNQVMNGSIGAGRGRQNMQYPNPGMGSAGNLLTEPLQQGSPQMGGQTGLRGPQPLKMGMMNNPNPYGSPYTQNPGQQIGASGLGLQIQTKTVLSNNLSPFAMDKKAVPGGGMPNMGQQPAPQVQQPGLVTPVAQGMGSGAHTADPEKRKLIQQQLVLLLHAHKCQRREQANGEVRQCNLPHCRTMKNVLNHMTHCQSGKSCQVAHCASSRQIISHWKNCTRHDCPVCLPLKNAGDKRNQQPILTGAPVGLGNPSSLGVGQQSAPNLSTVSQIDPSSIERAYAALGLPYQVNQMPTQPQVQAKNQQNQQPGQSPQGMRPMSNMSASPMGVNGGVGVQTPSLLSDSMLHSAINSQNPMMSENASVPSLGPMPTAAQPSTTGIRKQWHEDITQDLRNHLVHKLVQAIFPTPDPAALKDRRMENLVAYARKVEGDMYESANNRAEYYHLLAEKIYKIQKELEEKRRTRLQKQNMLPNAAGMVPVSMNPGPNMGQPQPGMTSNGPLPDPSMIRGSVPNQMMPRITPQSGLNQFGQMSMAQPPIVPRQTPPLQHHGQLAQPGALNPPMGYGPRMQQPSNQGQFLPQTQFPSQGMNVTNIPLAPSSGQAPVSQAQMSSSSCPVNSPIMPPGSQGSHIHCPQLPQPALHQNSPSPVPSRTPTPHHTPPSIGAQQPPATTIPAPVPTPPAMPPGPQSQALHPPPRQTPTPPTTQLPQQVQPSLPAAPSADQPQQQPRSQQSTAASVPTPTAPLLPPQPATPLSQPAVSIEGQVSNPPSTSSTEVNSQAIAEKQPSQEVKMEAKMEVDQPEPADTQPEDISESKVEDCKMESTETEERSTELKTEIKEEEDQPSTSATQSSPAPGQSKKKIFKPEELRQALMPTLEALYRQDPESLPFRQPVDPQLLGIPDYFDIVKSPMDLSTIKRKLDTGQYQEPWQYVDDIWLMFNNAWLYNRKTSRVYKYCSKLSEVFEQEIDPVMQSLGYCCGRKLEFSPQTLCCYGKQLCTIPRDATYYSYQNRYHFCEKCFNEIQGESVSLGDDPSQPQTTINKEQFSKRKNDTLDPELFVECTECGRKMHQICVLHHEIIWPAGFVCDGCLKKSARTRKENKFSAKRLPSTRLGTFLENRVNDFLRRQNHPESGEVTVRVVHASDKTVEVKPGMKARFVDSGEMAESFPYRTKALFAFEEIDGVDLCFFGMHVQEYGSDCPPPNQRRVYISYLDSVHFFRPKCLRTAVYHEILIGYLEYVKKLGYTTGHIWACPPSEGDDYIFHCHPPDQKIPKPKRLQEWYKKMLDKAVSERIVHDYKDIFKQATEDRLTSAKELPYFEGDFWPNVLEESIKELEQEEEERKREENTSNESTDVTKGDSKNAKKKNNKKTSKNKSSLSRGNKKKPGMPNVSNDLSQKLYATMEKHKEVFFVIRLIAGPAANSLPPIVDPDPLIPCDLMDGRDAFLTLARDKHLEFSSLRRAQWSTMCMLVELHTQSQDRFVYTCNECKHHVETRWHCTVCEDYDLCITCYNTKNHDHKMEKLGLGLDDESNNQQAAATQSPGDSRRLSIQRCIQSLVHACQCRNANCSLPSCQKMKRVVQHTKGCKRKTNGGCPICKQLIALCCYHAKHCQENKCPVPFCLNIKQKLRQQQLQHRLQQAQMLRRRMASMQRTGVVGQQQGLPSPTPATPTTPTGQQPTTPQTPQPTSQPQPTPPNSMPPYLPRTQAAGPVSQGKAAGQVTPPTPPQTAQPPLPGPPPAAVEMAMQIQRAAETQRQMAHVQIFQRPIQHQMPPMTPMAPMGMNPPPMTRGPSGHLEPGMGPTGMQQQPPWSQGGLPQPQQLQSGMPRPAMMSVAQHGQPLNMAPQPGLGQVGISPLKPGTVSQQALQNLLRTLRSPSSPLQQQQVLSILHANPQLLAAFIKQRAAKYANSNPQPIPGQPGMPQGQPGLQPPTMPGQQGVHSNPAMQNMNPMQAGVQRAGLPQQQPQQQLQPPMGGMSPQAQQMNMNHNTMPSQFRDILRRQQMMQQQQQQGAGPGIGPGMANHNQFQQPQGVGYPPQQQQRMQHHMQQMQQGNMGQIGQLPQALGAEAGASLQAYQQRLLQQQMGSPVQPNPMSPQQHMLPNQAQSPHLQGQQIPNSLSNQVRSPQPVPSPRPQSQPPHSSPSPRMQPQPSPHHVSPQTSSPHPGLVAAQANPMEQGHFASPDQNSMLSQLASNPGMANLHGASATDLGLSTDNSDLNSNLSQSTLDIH
Procedure, shortened: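 p300 HAT domain (residues 1287–1666), 0.03 µM, incubated with 10 µM H4-20, 5 µM [14C]-acetyl CoA and increasing compound in 50 mM HEPES pH 8.0, 50 mM NaCl, 0.5 mM DTT, 1 mM EDTA at 30°C for 10 min. Stopped on P81 paper and counted by liquid scintillation. Fractional activity plotted against concentration to give IC50.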

Activity (Histone H4 [4]) | Activity [5] | pKd (Histone H4 [6]) | Activity [7] | pIC50 [8] | inhibition [8] | Structure (SMILES) | inhibition (INH) (LNCaP [1]) | inhibition (INH) (LNCaP [2]) | inhibition (LNCaP [3])
 |  |  |  |  |  | O=C(NN=C1C=CC(=NOS(=O)(=O)c2ccccc2)C=C1)c1cc2ccccc2cc1O | 30% | 70% | Dose-dependent effect
Active | 38% | 4.62 | 20% | 4.82 | Dose-dependent effect | O=C(c1ccc(O)c(NC(=O)c2cccc3ccccc23)c1)c1ccc(O)c(NC(=O)c2cccc3ccccc23)c1 |  | 32% | 

Reference: ChEMBL document CHEMBL2169753, “Pharmacophore-based virtual screening and biological evaluation of small molecule inhibitors for protein arginine methylation” (J Med Chem, 2012)
